From ChEMBL document CHEMBL5260841, “Discovery of N-(4-(6-Acetamidopyrimidin-4-yloxy)phenyl)-2-(2-(trifluoromethyl)phenyl)acetamide (CHMFL-FLT3-335) as a Potent FMS-like Tyrosine Kinase 3 Internal Tandem Duplication (FLT3-ITD) Mutant Selective Inhibitor for Acute Myeloid Leukemia” (J Med Chem, 2019)
Active and inactive are the calls of the source. No cut-off for these calls is given here.

How the values were obtained:
BaF3 [1] = experiment: Antiproliferative activity against mouse BaF3 cells transfected with TEL fused FLT3 Y842H mutant assessed as cell growth inhibition incubated for 72 hrs by CCK-8 assay; assay type: functional
In short: (§1)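 Kinase-transformed isogenic BaF3 lines grown in RPMI 1640 with 10% FBS, 2% L-glutamine and pen/strep at 37 °C, 5% CO2. Seeded at 1500-3000 cells/well and treated with a compound concentration series for 72 h. Viability read by CCK8 absorbance at 450 nm.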

[2] = Half life in Sprague-Dawley rat at 10 mg/kg, po; assay type: ADME, organism-based; details: in vivo
In short: (§2)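 Sprague-Dawley rats were dosed either intravenously at 1 mg/kg or by oral gavage at 10 mg/kg. Plasma PK parameters were AUC(0-t), AUC(0-∞), MRT(0-t), T1/2, Tmax, Vz, CLz, Cmax and F%. Values are the mean ± SD of three independent animals.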

MV4-11 [3] = experiment: Inhibition of AKT phosphorylation at Thr308 residue in human MV4-11 cells harboring FLT3-ITD mutant incubated for 4 hrs by Western blot analysis; assay type: cell-based; details: dose 0.01-3 µM
In short: (§3)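 Cells were exposed to the compound at a series of concentrations for 4 h, and whole-cell lysates were analysed by Western blot. MV4-11 cells were grown in IMDM with 10% FBS. MOLM13 and MOLM14 cells were grown in RPMI 1640 with 10% FBS. All cultures were kept at 37 °C with 5% CO2.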

[4] = Toxicity in nu/nu mouse xenografted with human MV4-11 cells assessed as reduction in body weight at 25 to 100 mg/kg/day, po administered via gavage for 28 days; assay type: organism-based; details: in vivo, 672 h, dose 25-100 mg/kg/day, time 28 day
In short: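 Mice were inoculated with MV4-11 cells. Once tumours reached a mean volume of about 200 mm3, animals received vehicle or compound orally once daily for 28 days. Body weight was tracked and expressed relative to the initial weight, which was set as 100%.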

HL-60 = experiment: Antiproliferative activity against human HL-60 cells transfected with wild type FLT3 assessed as cell growth inhibition incubated for 72 hrs by CCK-8 assay; assay type: functional
In short: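 Cells kept at 37 °C, 5% CO2. MV4-11 grown in IMDM with 10% FBS. MOLM13, MOLM14, U937 and HL-60 grown in RPMI 1640 with 10% FBS. OCI-AML-2 grown in α-MEM with 20% FBS. Seeded at 1500-3000 cells/well and exposed to a concentration series for 72 h. Viability read by CCK8 absorbance at 450 nm.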

BaF3 [5] = experiment: Antiproliferative activity against mouse BaF3 cells transfected with FLT3 ITD D835I mutant assessed as cell growth inhibition incubated for 72 hrs by CCK-8 assay; assay type: functional; in short: as §1
MOLM-13 [6] = experiment: Downregulation of c-Myc protein expression in human MOLM-13 cells harboring FLT3-ITD mutant incubated for 4 hrs by Western blot analysis; assay type: functional, cell-based; details: dose 0.01-3 µM
In short: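 MOLM13 and MOLM14 cells exposed to the indicated concentrations for 4 h. Whole-cell lysates analysed by Western blot for c-Myc, alongside FLT3 Tyr589/591, STAT5, AKT and ERK phosphorylation.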

BaF3 [7] = experiment: Antiproliferative activity against mouse BaF3 cells transfected with TEL-fused cKIT assessed as cell growth inhibition incubated for 72 hrs by CCK-8 assay; assay type: functional; in short: as §1
[8] = Clearance in Sprague-Dawley rat at 10 mg/kg, po; assay type: ADME, organism-based; details: in vivo, read-out: CL(app) (converted)
In short: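 Sprague-Dawley rats dosed IV at 1 mg/kg or by oral gavage at 10 mg/kg. Parameters from plasma exposure: AUC(0-t), AUC(0-∞), MRT, T1/2, Tmax, Vz, CLz, Cmax. Values are mean ± SD from three animals.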

[9] = Cytotoxicity against human PBMC cells assessed as reduction in cell viability at 5 uM; assay type: toxicity, cell-based
[10] = MRT (0 to t) in Sprague-Dawley rat at 1 mg/kg, iv; assay type: ADME, organism-based; details: in vivo; in short: as §2
MV4-11 [11] = experiment: Inhibition of ERK phosphorylation at Thr202/Tyr204 residues in human MV4-11 cells harboring FLT3-ITD mutant incubated for 4 hrs by Western blot analysis; assay type: cell-based; details: dose 0.01-3 µM; in short: as §3
BaF3 [12] = experiment: Antiproliferative activity against mouse BaF3 cells transfected with TEL fused PDGFRbeta assessed as cell growth inhibition incubated for 72 hrs by CCK-8 assay; assay type: functional; in short: as §1
MOLM-14 = experiment: Induction of cell cycle arrest in human MOLM-14 cells harboring FLT3-ITD mutant assessed as accumulation of cells at G0/G1 phase at 0.1 uM incubated for 24 hrs by RNase/PI staining based flow cytometry analysis; assay type: functional
MOLM-13 [13] = experiment: Inhibition of ERK phosphorylation at Thr202/Tyr204 residues in human MOLM-13 cells harboring FLT3-ITD mutant incubated for 4 hrs by Western blot analysis; assay type: cell-based; details: dose 0.01-3 µM; in short: as §3
[14] = Cytotoxicity against CHL cells assessed as inhibition of cell growth; assay type: toxicity, cell-based, Cricetulus griseus; details: chinese hamster
[15] = molecular target: T1, Receptor-type tyrosine-protein kinase FLT3 (Homo sapiens, UniProt P36888); experiment: Inhibition of FLT3 (unknown origin) preincubated for 60 mins followed by ATP addition and measured after 1 hr by ADP-Glo assay
T1 sequence (P36888 whole entry): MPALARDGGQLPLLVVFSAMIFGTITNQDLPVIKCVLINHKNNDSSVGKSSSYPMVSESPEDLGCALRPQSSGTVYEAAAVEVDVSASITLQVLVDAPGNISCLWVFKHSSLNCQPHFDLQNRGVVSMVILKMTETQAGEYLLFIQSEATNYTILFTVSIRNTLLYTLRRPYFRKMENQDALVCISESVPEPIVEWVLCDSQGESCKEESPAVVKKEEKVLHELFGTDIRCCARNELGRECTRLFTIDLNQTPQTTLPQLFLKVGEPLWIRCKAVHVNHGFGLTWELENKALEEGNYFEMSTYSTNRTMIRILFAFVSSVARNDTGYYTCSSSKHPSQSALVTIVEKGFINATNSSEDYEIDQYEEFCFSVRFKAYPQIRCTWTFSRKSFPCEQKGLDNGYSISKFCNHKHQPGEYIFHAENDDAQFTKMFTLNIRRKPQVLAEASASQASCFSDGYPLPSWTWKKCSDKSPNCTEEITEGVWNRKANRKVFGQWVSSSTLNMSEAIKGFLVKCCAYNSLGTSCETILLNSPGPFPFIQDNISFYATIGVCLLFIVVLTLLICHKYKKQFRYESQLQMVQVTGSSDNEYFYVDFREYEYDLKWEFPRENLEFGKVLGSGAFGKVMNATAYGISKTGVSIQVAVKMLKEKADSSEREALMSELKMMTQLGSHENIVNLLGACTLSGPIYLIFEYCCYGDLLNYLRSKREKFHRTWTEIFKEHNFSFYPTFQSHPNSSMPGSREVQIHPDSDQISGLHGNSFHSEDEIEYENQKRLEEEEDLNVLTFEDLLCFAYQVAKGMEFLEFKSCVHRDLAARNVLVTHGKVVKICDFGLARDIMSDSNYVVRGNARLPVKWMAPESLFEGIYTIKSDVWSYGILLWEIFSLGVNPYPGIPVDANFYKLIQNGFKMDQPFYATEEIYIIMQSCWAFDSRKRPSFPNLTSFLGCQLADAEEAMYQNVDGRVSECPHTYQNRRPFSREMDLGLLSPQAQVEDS

CC(=O)Nc1cc(Oc2ccc(NC(=O)Cc3ccccc3C(F)(F)F)cc2)ncn1
GI50 (BaF3 [1]): 7.5 µM
half-life [2]: 2.8 h
inhibition (MV4-11 [3]): Dose-Dependent Effect
Activity [4]: Non-Toxic
GI50 (HL-60): > 10 µM
GI50 (BaF3 [5]): > 10 µM
Activity (MOLM-13 [6]): Dose-Dependent Effect
GI50 (BaF3 [7]): > 10 µM
CL/F [8]: 6.67 mL/min/kg
Activity [9]: Non-Toxic
MRT last [10]: 1.9 h
inhibition (MV4-11 [11]): Dose-Dependent Effect
GI50 (BaF3 [12]): 0.04 µM
Activity (MOLM-14): Active
inhibition (MOLM-13 [13]): Dose-Dependent Effect
GI50 [14]: > 10 µM
IC50 [15]: 0.0908 µM
